In the library only some 1.6% were active in any assay of this set; here they are far more common.
NR2E3 ag-1: activates human photoreceptor nuclear receptor NR2E3; inhibition of corepressor binding, % at 4.78 µM; AID 2300; hit rate 0.12% among 320,000; Q9Y5X4; GST-NR2E3/biotin-RetCOR TR-FRET, 1536-well;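 active = percent inhibition above the cutoff of mean plus 3 SD of all tested compounds, set per screening campaign, cut at about 20% in these data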;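 note: 0% = DMSO wells and 100% = biotin wells as full block of FRET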
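Material: NR2E3–RetCOR corepressor complex / Amount: 1.35 nM GST-NR2E3 / Medium: Tris pH 7.5 / Compound: single nominal compound dose of 4.8 µM / Incubation: 5 h at 4 °C / Technique: TR-FRET, Eu(K)-anti-GST donor, streptavidin-D2 acceptor, ex 340, em 617/671 nm / Read-out basis: percent loss of FRET ratio relative to control wells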
PG9 binder: small molecules binding HIV-1 gp120 antibody PG9. TR-FRET gp120-PG9 antibody binding. inhibition, % at 6.7 µM. hit rate 0.43% among 360,000; in the data active = inhibition above about 8.5%
Rev-erbA mod: Rev-erb alpha (human) modulation. P20393. hit rate 0.79% among 370,000. Rev-erbα–FITC-DNA binding, fluorescence polarization, 90 min. activity, % at 10 µM;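 active = activity above about 14%, limit read from the data; passing the limit was not always enough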;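 note: 0% = DMSO wells with 35 nM protein and 100% = DMSO wells with 750 nM protein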
Target sequence (P20393 whole entry, looked up): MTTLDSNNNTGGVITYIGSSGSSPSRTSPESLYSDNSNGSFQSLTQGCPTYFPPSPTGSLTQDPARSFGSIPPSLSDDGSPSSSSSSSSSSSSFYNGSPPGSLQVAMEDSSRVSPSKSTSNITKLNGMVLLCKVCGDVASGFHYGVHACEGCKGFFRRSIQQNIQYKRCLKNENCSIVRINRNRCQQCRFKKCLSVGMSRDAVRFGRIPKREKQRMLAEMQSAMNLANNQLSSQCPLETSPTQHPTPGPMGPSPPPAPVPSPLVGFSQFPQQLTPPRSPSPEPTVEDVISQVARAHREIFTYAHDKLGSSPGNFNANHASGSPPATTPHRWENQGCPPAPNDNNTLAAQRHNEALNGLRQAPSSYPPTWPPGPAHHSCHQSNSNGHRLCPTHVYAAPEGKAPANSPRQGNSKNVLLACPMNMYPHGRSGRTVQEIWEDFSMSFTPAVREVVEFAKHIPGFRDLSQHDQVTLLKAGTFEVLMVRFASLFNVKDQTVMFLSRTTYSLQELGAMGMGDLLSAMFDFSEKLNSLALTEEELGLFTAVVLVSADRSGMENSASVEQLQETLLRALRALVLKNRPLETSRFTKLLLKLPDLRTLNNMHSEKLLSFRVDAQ
VLA-4 inh: inhibition in a human VLA-4 binding assay; VLA-4 expressing cells, ligand binding flow cytometry; inhibition, % (about 7 µM as worked out from the volumes in the protocol); hit rate 0.2% among 330,000; P13612; in the data active = inhibition above about 50%
NR2E3 ag-2: agonists of human NR2E3 nuclear receptor; CHO-S Gal4-NCOR/VP16-NR2E3 two-hybrid, luciferase; inhibition of corepressor binding, % at 3.98 µM; hit rate 0.35% among 360,000; AID 602229;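 active = inhibition above the mean of all tested compounds plus 3 SD, cut at about 70% in these data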;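 note: 0% = DMSO with NR2E3 transfected cells and 100% = cells lacking NR2E3 construct; higher means lower luciferase signal from less NR2E3 corepressor binding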
PG9 bind confirm: confirmation of small molecules binding HIV-1 gp120 antibody PG9 | shares compounds with PG9 binder | TR-FRET PG9 antibody binding, biochemical | inhibition, % at 6.7 µM | hit rate 90% among 1,500 | AID 651571; in the data active = inhibition above about 9%
PGV04 Ab binding: counter-screen for PG9 binders: binding control antibody PGV04; shares compounds with PG9 binder; TR-FRET PGV04 antibody-gp120 binding, biochemical; inhibition, % at 6.7 µM; hit rate 95% among 1,500; in the data active = inhibition above about 9.5%
PG9 binder DR: small molecules binding HIV-1 gp120 antibody PG9; shares compounds with PG9 binder; TR-FRET PG9 antibody-gp120 binding inhibition; IC50, µM; 95 tested, under 10 active; AID 651848; in the data active = IC50 below about 10 µM
PGV04 DR counter: PGV04 binding, dose response counter-screen; AID 651937; hit rate 20% among 95; TR-FRET binding to control antibody PGV04; shares compounds with PG9 binder; IC50, µM
PG126 binding DR: binds control antibody PG126 in PG9 counter-screen. shares compounds with PG9 binder. TR-FRET binding to antibody PG126, counterscreen. IC50, µM. hit rate 20% among 95. AID 651939
* = called active by the depositor; i = inactive; . = not tested or not shown. Cut-off read from the data, not from the text of the source, unless noted: active = IC50 below about 9 µM; inactive = the rest.

SMILES	NR2E3 ag-1	PG9 binder	Rev-erbA mod	VLA-4 inh	NR2E3 ag-2	PG9 bind confirm	PGV04 Ab binding	others
Nc1cc(=O)[nH]c(SCc2nc3ccccc3n2Cc2ccccc2)n1	2.7	0.8	3.0	13.0	-0.9	.	.
CC(=O)Nc1cc(C(F)(F)F)ccc1N1CCOCC1	4.6	-1.0	-4.9	-3.6	-16.7	.	.
Cc1ccc(-n2nc3c(N4CCC(C(=O)NCc5ccccc5C)CC4)nnc(C)c3c2C)cc1	-43.9	.	.	1.6	33.4	.	.
CCc1cc2c(SCC(=O)Nc3cc(C)on3)ncnc2s1	0.3	22.4*	11.7	0.0	-36.8	32.4*	48.2*
O=C(CSc1nnc(NC(=O)c2c(F)cccc2F)s1)NCc1ccc(F)cc1	3.8	-1.4	-4.2	-13.1	-16.1	.	.
COc1cc(OC)cc(C(=O)Nc2sc3c(c2C(N)=O)CCC3)c1	2.9	50.1*	13.4	3.9	-51.9	17.7*	31.2*
CC(=O)c1ccc(N2CCN(C(=S)Nc3cc(C)ccc3C)CC2)cc1	-0.7	12.4*	7.6	0.0	-19.0	8.8*	14.6*
NC(=O)c1nn(-c2ccccc2)nc1NC(=O)Cn1nnc(-c2ccccc2)n1	3.5	8.6*	-2.9	1.2	-18.7	18.4*	19.4*
c1ccc2nc(-c3ccncc3)ccc2c1	2.5	0.1	-4.5	1.3	-54.6	.	.
COCCCNC(=O)c1oc(=O)c2ccccc2c1-c1ccc(C)cc1	.	.	-7.2	.	.	.	.
COc1ccc(N/C(N)=N/c2nc(C)cc(C)n2)cc1	.	0.5	0.2	.	-1.1	.	.
Cc1[nH]c2ccccc2c1C1=CC(=O)C=CC1=O	.	10.4*	17.0	.	26.5	20.3*	25.0*
CCOC(=O)c1c(C)[nH]sc1=S	.	16.5*	4.6	.	-24.7	9.3*	8.4	PG9 binder DR=>67;PGV04 DR counter=i;PG126 binding DR=i
CCc1ccc(-c2ccc(SCc3ccccn3)nn2)cc1	-1.5	-1.2	2.5	-0.4	-101.7	.	.
CC(=O)N1CCc2cc(S(=O)(=O)N3CCc4ccccc4C3)ccc21	2.1	-0.6	0.6	0.0	17.0	.	.
C[C@@H]1CN([C@@H](C)COC(=O)C(C)(C)C)C(=O)c2cc(NC(=O)Nc3ccccc3)ccc2O[C@@H](C)CCCCO[C@H]1CN(C)S(=O)(=O)c1ccc(F)cc1	.	.	-0.3	.	.	.	.
CNc1nn(-c2cccc(Cl)c2)nc1N	-3.4	21.4*	1.1	-51.8	-75.5	21.5*	27.0*
CCOC(=O)c1cc2sccc2n1CC(=O)Nc1ccc(OC)cc1	-0.5	12.4*	6.8	19.3	9.2	16.4*	30.6*
CC1=CC(=C(C#N)C#N)C=C(C)N1CCN1CCN(C(=O)Nc2cccc(Cl)c2)CC1	11.9	11.8*	14.6	1.2	-14.9	16.9*	25.8*
Cc1cccc(NC(=O)c2cnn3ccccc23)c1C	-1.0	11.2*	-2.9	6.4	-80.4	0.9	3.6
Cc1nnc2c(NCCc3ccccc3)nc3ccccc3n12	3.9	10.8*	18.1	-7.6	-27.4	49.3*	61.9*
COc1ccc(Cn2cc(CN3CC=CS3(=O)=O)nn2)cc1	.	.	2.4	.	.	.	.
COc1ccc(-c2cn3nc(SCC(=O)NC4CCCCC4)ccc3n2)cc1	-1.0	33.0*	-2.3	-0.2	-144.1	61.9*	75.2*
CCOC(=O)c1sc(=S)[nH]c1C	.	18.7*	0.9	.	-7.3	11.0*	8.6	PG9 binder DR=i;PGV04 DR counter=i;PG126 binding DR=i
Cc1ccc2nc(SCC(=O)NCc3ccco3)c(C#N)cc2c1	10.7	13.3*	-2.7	0.8	-78.9	10.7*	17.8*
SMILES	NR2E3 ag-1	PG9 binder	Rev-erbA mod	VLA-4 inh	NR2E3 ag-2	PG9 bind confirm	PGV04 Ab binding	others
COc1ccc(CN(C2CCCCC2C)S(=O)(=O)c2ccc(S(=O)(=O)N(C)C)cc2)cc1OC (stereo not drawn)	1.1	-1.5	-6.4	2.1	36.9	.	.
O=C(CSc1nnc(-c2c[nH]c3ccccc23)o1)c1ccc(-c2ccccc2)cc1	-1.8	17.8*	2.6	7.6	15.5	21.7*	43.4*
O=C1CCC[C@H]2C[C@H](NCc3cccs3)CC[C@]23CCCN13	.	.	-2.4	.	.	.	.
O=C(NC1CCCCN(Cc2ccc(OC(F)(F)F)cc2)C1=O)c1cccc(F)c1 (stereo not drawn)	.	.	-2.4	.	.	.	.
CC(=O)c1cccc(-c2ccnc3c2CC(C(=O)Nc2ccc4c(c2)OCO4)O3)c1 (stereo not drawn)	.	-0.3	-3.8	.	21.1	.	.
Cc1ccc(S(=O)(=O)CCC(=O)N(CCCN2CCOCC2)c2nc3ccccc3s2)cc1	-1.2	9.6*	4.9	-0.2	-48.5	6.6	10.6*
COc1ccc(-c2nc3c(C)cc(Br)cn3c2CC2CCCCC2)cc1OC	.	13.7*	3.3	.	-24.7	22.4*	27.4*
CC(C)(C)NS(=O)(=O)c1ccc2nc(NC(=O)c3ccc(N4C(=O)CCC4=O)cc3)sc2c1	18.9	47.6*	10.1	-2.9	-34.4	46.2*	64.4*
Cc1cc(C(=O)NCc2cc(F)cc3c2OCOC3)nn1C	4.1	-0.1	-7.0	0.0	-19.1	.	.
O=C(Cn1c(=O)c2cccn2c2ccccc21)NCCc1ccccc1	10.0	10.6*	6.7	12.1	14.7	19.1*	27.4*
O=c1[nH]c(SCc2nc3ccccc3n2Cc2ccccc2)nc2ccccc12	-0.4	12.9*	3.2	9.1	-4.5	23.7*	30.0*
CC1Cc2ccccc2N1C(=O)COC(=O)c1ccc(N(C)C)cc1 (stereo not drawn)	0.8	11.8*	6.2	-3.5	-13.8	13.1*	15.9*
Cc1cc(C)c(S(=O)(=O)CCC(C)C)c(=O)[nH]1	0.3	2.2	-5.6	1.0	-8.1	.	.
CCN(CC(=O)Nc1c(F)cccc1F)C(=O)CSCC(=O)Nc1cccc(C)c1	3.5	-1.2	-1.2	-8.1	2.0	.	.
COc1cc(CN(C2CCCCC2C)S(=O)(=O)c2ccc(S(=O)(=O)NC3CC3)cc2)cc(OC)c1OC (stereo not drawn)	-0.5	10.9*	-2.2	0.0	-2.5	6.5	6.2	PG9 binder DR=>67.1;PGV04 DR counter=>67.1;PG126 binding DR=>67.1
Fc1ccccc1COc1cccc(/C=N/n2cnnc2)c1	-1.8	-0.6	-3.1	-13.4	-52.3	.	.
COc1cc2ncnc(NCc3ccccc3C)c2cc1OC	1.5	-1.4	-3.2	-5.3	-3.6	.	.
O=C(Nc1ccc(Br)cn1)c1cccc(C(=O)Nc2ccc(Br)cn2)c1	0.6	12.1*	21.8	7.3	-86.4	40.6*	55.0*
